In data set [1] the target is NAD-dependent protein deacylase sirtuin-6 (Homo sapiens) (UniProt Q8N6T7). Description: Activation of N-terminal His-tagged human SIRT6 (1 to 355 residues) expressed in Escherichia coli M15(pREP4) assessed as increase in deacetylation activity using acetyl-H3K9 peptide as substrate incubated for 2 hrs in presence of NAD+ by mass spectrometric analysis relative to control. The essentials: (§1)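 Deacetylation measured by mass spectrometry using an unlabelled acetylated peptide that represents the physiological histone H3 Lys9 site (H3K9ac); compound tested across a dose range.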
NAD-dependent protein deacylase sirtuin-6 (Homo sapiens), sequence (Q8N6T7 whole entry, the tested form may be a part): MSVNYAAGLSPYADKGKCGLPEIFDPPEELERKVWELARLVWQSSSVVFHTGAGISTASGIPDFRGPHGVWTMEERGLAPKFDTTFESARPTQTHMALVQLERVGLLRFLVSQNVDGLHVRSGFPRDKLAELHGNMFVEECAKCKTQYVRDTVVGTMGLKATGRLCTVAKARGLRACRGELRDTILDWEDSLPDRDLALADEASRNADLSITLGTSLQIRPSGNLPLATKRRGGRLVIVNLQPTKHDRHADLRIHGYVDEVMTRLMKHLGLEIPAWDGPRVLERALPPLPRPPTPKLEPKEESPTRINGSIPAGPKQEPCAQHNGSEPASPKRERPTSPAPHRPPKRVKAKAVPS

Data set [2] shares this target. Description: Activation of N-terminal His-tagged human SIRT6 (1 to 355 residues) expressed in Escherichia coli M15(pREP4) assessed as increase in deacetylation activity using FdL1 substrate peptide incubated for 1 hr in presence of NAD+ by fluorescence assay. The following applies: filed as activator. The essentials:
(§2)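 Deacetylation assay with the fluorophore-labelled FdL substrate, run alongside a control for artificial effects from the compound interacting with the fluorophore; fluorescence read-out.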

Data set [3] shares this target. Description: Activation of N-terminal His-tagged human SIRT6 (1 to 355 residues) expressed in Escherichia coli M15(pREP4) assessed as increase in deacetylation activity using acetyl-H3K9 peptide as substrate incubated for 2 hrs in presence of NAD+ by mass spectrometric analysis. The following applies: filed as activator. The gist of the method: as §1
Data set [4] deals with T1, NAD-dependent protein deacetylase sirtuin-1 (Homo sapiens, UniProt Q96EB6).
T1 sequence (Q96EB6 whole entry): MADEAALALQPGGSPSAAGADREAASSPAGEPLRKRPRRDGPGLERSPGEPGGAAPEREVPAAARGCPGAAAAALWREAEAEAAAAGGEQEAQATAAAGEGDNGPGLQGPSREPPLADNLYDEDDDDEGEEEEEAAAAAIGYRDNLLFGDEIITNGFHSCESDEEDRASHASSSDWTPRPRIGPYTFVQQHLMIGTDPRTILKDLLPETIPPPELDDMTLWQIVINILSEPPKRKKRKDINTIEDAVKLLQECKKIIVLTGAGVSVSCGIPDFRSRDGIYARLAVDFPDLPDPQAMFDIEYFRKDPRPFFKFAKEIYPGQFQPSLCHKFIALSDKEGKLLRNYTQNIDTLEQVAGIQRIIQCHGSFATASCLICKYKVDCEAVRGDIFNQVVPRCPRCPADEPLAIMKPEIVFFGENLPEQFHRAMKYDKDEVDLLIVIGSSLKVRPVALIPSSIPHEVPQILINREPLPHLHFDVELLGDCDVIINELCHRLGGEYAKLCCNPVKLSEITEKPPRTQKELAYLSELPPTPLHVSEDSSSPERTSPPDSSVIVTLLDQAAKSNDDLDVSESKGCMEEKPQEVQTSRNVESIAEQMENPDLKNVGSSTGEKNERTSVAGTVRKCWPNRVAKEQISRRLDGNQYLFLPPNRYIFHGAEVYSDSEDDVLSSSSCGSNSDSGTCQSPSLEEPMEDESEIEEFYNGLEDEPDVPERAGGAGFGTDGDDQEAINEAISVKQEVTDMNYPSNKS
Description: Inhibition of N-terminal His-tagged human full length recombinant SIRT1 expressed in Escherichia coli at 250 to 1000 uM by fluorescence based analysis. As to conditions: dose 250-1000 µM.

Data set [5] concerns the target T2, NAD-dependent protein deacetylase sirtuin-2 (Homo sapiens, UniProt Q8IXJ6).
T2 sequence (Q8IXJ6 whole entry): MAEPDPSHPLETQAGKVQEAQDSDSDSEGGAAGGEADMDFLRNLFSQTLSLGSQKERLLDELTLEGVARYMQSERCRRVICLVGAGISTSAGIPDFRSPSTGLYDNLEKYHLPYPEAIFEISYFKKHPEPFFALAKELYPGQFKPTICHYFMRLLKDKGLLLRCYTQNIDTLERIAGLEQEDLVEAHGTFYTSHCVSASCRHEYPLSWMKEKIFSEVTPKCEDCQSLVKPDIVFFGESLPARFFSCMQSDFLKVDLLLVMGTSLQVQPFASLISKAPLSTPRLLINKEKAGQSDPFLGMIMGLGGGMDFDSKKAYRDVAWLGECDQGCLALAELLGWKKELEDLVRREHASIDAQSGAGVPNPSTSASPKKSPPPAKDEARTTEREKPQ
Put plainly: Inhibition of N-terminal His-tagged human recombinant SIRT2 (55 to 356 residues) expressed in Escherichia coli Rossetta2 cells assessed as decrease in substrate deacetylation activity using QPK(acetyl-K) as substrate at 250 to 1000 uM incubated for 30 mins by fluorescence based analysis. The following applies: 0.5 h, dose 250-1000 µM.

For data set [6], the target named is T3, NAD-dependent protein deacetylase sirtuin-3, mitochondrial (Homo sapiens, UniProt Q9NTG7).
T3 sequence (Q9NTG7 whole entry): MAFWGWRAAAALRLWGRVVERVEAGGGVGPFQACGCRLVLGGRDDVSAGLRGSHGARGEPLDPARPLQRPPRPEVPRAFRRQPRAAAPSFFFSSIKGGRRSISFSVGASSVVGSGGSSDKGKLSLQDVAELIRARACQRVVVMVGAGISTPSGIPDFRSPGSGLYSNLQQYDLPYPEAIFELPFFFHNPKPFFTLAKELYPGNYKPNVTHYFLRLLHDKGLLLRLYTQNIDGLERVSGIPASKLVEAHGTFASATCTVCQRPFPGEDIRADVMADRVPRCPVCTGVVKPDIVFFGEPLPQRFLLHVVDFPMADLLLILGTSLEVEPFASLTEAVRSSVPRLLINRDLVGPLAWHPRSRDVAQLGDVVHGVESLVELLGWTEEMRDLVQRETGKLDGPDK
Description: Inhibition of N-terminal His-tagged human recombinant SIRT3 (118 to 399 residues) expressed in Escherichia coli assessed as decrease in substrate deacetylation using QPK(acetyl-K) as substrate at 250 to 1000 uM incubated for 30 mins by fluorescence based analysis. The following applies: 0.5 h, dose 250-1000 µM.

In data set [7] the target is NAD-dependent protein deacylase sirtuin-6 (Homo sapiens) (UniProt Q8N6T7). Description: Activation of His-tagged N-terminal truncated human SIRT6 (13 to 355 residues) expressed in Escherichia coli BL21 (DE3) codon+ cells assessed as increase in deacetylation activity using acetyl-H3K9 peptide as substrate incubated for 2 hrs in presence of NAD+ by mass spectrometric analysis relative to control. The following applies: filed as activator.

The target is the same in data set [8]. Description: Activation of N-terminal His-tagged human SIRT6 (1 to 355 residues) expressed in Escherichia coli M15(pREP4) assessed as increase in substrate deacetylation activity using FdL1 substrate peptide at 250 to 1000 uM incubated for 1 hr in presence of NAD+ by fluorescence assay. The following applies: filed as activator, dose microM 250-1000, time 1.0 hrs. The gist of the method:
as §2

Calls of active or inactive are those of the source. No cut-off for these calls is given here.

The source of these data is ChEMBL document CHEMBL4725480 (ACS Med Chem Lett, 2020).

Take `CC(C)n1c(/C=C/C(O)CC(O)CC(=O)O)c(-c2ccc(F)cc2)c2ccccc21` (stereo not drawn) [FLUVASTATIN]: the fold change (FC) in data set [1] was above 3; in data set [7], 4. The outcome in data set [2] and in data set [8] was Active. Besides, the Activity entry in data set [3] was “Dose-dependent effect”. Further, the “inhibition (INH)” value in data set [4], in data set [5] and in data set [6] was “Active” each time.
